The results in this text go back to ChEMBL document CHEMBL1926520, “13,13-Dimethyl-des-C,D analogues of (20S)-1α,25-dihydroxy-2-methylene-19-norvitamin D₃ (2MD): total synthesis, docking to the VDR, and biological evaluation” (Bioorg Med Chem, 2011).

Usually EC50 stands for the concentration that produces a half-maximal response. A word on the Ki: it is a measure of affinity in units of concentration, obtained from inhibition or displacement.

Test [1] deals with Rattus norvegicus. The test can be described thus: Calcium mobilization in vitamin-D deficient weanling rat bone assessed as increase in serum calcium level at 0.2 ug/kg, ip administered daily for 7 consecutive days measured 24 hrs after last dose relative to vehicle treated control. Type of test: functional. A digest of the protocol: (§1)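 Vitamin D-deficient rats were kept on a low-calcium diet and in the final week dosed ip once daily for 7 consecutive days in 0.1 ml propylene glycol/ethanol (95:5). Controls received vehicle only. Serum Ca (mg/dL) was measured 24 h after the last dose and reported as the increase over vehicle-treated rats, average ± SEM, with 5–6 rats per group.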
In general terms: Calcium assays in cells follow changes in intracellular calcium, usually with a dye or a luminescent sensor.

Test [2] has as its system Rattus norvegicus. In words: Calcium mobilization in vitamin-D deficient weanling rat bone assessed as increase in serum calcium level at 0.7 ug/kg, ip administered daily for 7 consecutive days measured 24 hrs after last dose relative to vehicle treated control. The format is functional. The procedure, abridged: as §1
Test [3] deals with Rattus norvegicus. The test can be described thus: Calcium mobilization in vitamin-D deficient weanling rat bone assessed as increase in serum calcium level at 2.1 ug/kg, ip administered daily for 7 consecutive days measured 24 hrs after last dose relative to vehicle treated control. The format is functional. The procedure, abridged:
as §1

The test system of test [4] is Rattus norvegicus. The test can be described thus: Calcium mobilization in vitamin-D deficient weanling rat bone assessed as increase in serum calcium level at 19 ug/kg, ip administered daily for 7 consecutive days measured 24 hrs after last dose relative to vehicle treated control. The format is functional. A digest of the protocol: as §1
Test [5] has as its system Rattus norvegicus. The test can be described thus: Calcium transport in vitamin-D deficient weanling rat intestine assessed as intestinal calcium level at 0.2 ug/kg, ip administered daily for 7 consecutive days measured 24 hrs after last dose. Type of test: functional. A digest of the protocol:
(§2)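 Vitamin D-deficient rats were kept on a low-calcium diet and dosed ip daily for 7 consecutive days in the last week, in 0.1 ml propylene glycol/ethanol (95:5), with vehicle-only controls. Measurements were taken 24 h after the final dose. Intestinal calcium transport was expressed as the rise in serosal/mucosal (S/M) ratio over vehicle, average ± SEM, with 5–6 rats per group.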

Test [6] has as its system Rattus norvegicus. In words: Calcium transport in vitamin-D deficient weanling rat intestine assessed as intestinal calcium level at 0.7 ug/kg, ip administered daily for 7 consecutive days measured 24 hrs after last dose. Type of test: functional. A digest of the protocol: as §2
Test [7] concerns Rattus norvegicus. In words: Calcium transport in vitamin-D deficient weanling rat intestine assessed as intestinal calcium level at 2.1 ug/kg, ip administered daily for 7 consecutive days measured 24 hrs after last dose. Type of test: functional. The procedure, abridged: as §2
For test [8], the system named is Rattus norvegicus. In words: Calcium transport in vitamin-D deficient weanling rat intestine assessed as intestinal calcium level at 19 ug/kg, ip administered daily for 7 consecutive days measured 24 hrs after last dose. Type of test: functional. The procedure, abridged: as §2
The target of test [9] is T1, Vitamin D3 receptor (Rattus norvegicus, UniProt P13053).
T1 sequence (P13053 whole entry): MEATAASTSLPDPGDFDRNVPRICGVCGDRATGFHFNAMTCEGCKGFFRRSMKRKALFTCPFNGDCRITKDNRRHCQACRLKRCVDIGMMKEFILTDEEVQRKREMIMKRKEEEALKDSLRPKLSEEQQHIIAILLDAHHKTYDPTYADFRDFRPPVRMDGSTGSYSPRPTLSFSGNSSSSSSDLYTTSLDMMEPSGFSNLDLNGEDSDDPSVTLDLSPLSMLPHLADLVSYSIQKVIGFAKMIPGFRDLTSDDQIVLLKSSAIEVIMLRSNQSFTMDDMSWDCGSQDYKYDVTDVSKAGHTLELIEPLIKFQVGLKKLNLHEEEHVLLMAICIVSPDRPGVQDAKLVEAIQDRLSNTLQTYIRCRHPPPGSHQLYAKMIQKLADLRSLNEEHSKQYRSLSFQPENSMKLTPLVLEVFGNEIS
In words: Agonist activity at rat VDR in ROS 17/2.8 cells transfected with Cyp24a1 reporter plasmid assessed as increase in Cyp24a1 transcription after 16 hrs by luciferase reporter gene assay. Type of test: functional, cell-based. The procedure, abridged: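 ROS 17/2.8 osteosarcoma (bone) cells stably carrying a Cyp24a1 promoter–luciferase reporter were given a range of doses. Cells were harvested 16 h after dosing and luciferase was read on a luminometer. Duplicates were run on two–three separate occasions.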

In test [10] the test system is Rattus norvegicus. The test can be described thus: Calcium mobilization in vitamin-D deficient weanling rat bone assessed as increase in serum calcium level at 6.5 ug/kg, ip administered daily for 7 consecutive days measured 24 hrs after last dose relative to vehicle treated control. The format is functional. The procedure, abridged: as §1
Test [11] concerns Rattus norvegicus. In words: Calcium transport in vitamin-D deficient weanling rat intestine assessed as intestinal calcium level at 6.5 ug/kg, ip administered daily for 7 consecutive days measured 24 hrs after last dose. The format is functional. A digest of the protocol: as §2
Test [12] concerns the target T1, Vitamin D3 receptor. The test can be described thus: Displacement of [3H]-1alpha,25(OH)2D3 from recombinant rat VDR by scintillation counting. The procedure, abridged:
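It was incubated overnight on ice with 1 nM final [3H]-1α,25(OH)2D3 plus unlabeled ligand in ethanol (<10% final). Bound ligand was collected on hydroxylapatite, washed and counted by scintillation. […] Duplicates were run on two–three occasions.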
For orientation: In a radioligand displacement assay an active substance lowers the binding of a labelled ligand.

Test [13] concerns HL-60. In words: Induction of human HL60 cell differentiation after 4 days by nitro blue tetrazolium reduction assay relative to 1alpha,25(OH)2D3. Type of test: functional. A digest of the protocol: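 HL-60 cells were grown in RPMI-1640 with 10% FBS at 37 °C and 5% CO2, plated at 1.2×10^5 cells/plate, and treated in duplicate 18 h later (ethanol <0.2% final). After 4 days, NBT reduction was scored by counting formazan-positive cells among 200. […] The experiment was repeated 2–3 times.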

Test [14] relates to Rattus norvegicus. The test can be described thus: Calcium mobilization in vitamin-D deficient weanling rat bone assessed as increase in serum calcium level at 1.9 ug/kg, ip administered daily for 7 consecutive days measured 24 hrs after last dose relative to vehicle treated control. The format is functional. The procedure, abridged: as §1
Test [15] has as its system Rattus norvegicus. The test can be described thus: Calcium mobilization in vitamin-D deficient weanling rat bone assessed as increase in serum calcium level at 5.7 ug/kg, ip administered daily for 7 consecutive days measured 24 hrs after last dose relative to vehicle treated control. Type of test: functional. A digest of the protocol: as §1
Test [16] relates to Rattus norvegicus. In words: Calcium mobilization in vitamin-D deficient weanling rat bone assessed as increase in serum calcium level at 22.8 ug/kg, ip administered daily for 7 consecutive days measured 24 hrs after last dose relative to vehicle treated control. Type of test: functional. The procedure, abridged:
as §1

In test [17] the test system is Rattus norvegicus. The test can be described thus: Calcium mobilization in vitamin-D deficient weanling rat bone assessed as increase in serum calcium level at 97 ug/kg, ip administered daily for 7 consecutive days measured 24 hrs after last dose relative to vehicle treated control. The format is functional. The procedure, abridged:
as §1

Test [18] has as its system Rattus norvegicus. The test can be described thus: Calcium transport in vitamin-D deficient weanling rat intestine assessed as intestinal calcium level at 97 ug/kg, ip administered daily for 7 consecutive days measured 24 hrs after last dose. The format is functional. The procedure, abridged: as §2
Test [19] concerns HL-60. In words: Induction of human HL60 cell differentiation after 4 days by nitro blue tetrazolium reduction assay. The format is functional, cell-based. As to conditions: HL-60, 96 h.

Turning to `C=C1/C(=C\C=C2/CCC[C@]3(C)[C@@H]([C@H](C)CCCC(C)(C)O)CC[C@@H]23)C[C@@H](O)C[C@@H]1O` [CALCITRIOL], the Activity in [1] was determined as 0.5 mg/dL; in [2] it was 1.3 mg/dL; in [3], 1.9 mg/dL; in test [4] it was 3.9 mg/dL; in [5], 4.2 mg/dL; in test [6] it was 2.8 mg/dL. In addition, the Activity in test [7] was determined as 4.2 mg/dL; in test [8], 5.9 mg/dL.

With `C=C1[C@H](O)CC(=C/C=C\CC(C)(C)C[C@@H](C)CCCC(C)(C)O)C[C@H]1O`, the EC50 in test [9] worked out at 30 nM. Besides, the Activity came out at 0.2 mg/dL in [10] and 0.1 mg/dL in [11]. In addition, the Ki in test [12] is 10 nM.

For the compound `C=C1[C@H](O)CC(=C/C=C/CCC[C@@H](C)CCCC(C)(C)O)C[C@H]1O`, the “Ratio EC50” value in test [13] was 100. The Activity is -0.2 mg/dL in test [14], 0.1 mg/dL in [15] and 0.2 mg/dL in [16].

Regarding `C=C1[C@H](O)CC(=C/C=C/CC(C)(C)C[C@@H](C)CCCC(C)(C)O)C[C@H]1O`, the “Ratio EC50” value in test [13] worked out at 2. For the same compound, the EC50 in test [9] is 2 nM; in [19] it was 6 nM. For the same compound, the Activity in test [3] came to 0.2 mg/dL; in [4] it was 0.4 mg/dL; in test [10], 0.6 mg/dL; in [17] it was 0.3 mg/dL; in [7] it was 0 mg/dL; in [8], 1 mg/dL. Moreover, the Activity was found to be 0.4 mg/dL in [11] and 2.6 mg/dL in [18]. For the same compound, the Ki in test [12] was determined as 2 nM.
